In paper PMC6976987 (Molecular Genetics and Metabolism Reports, 2020):

Assays:
Safety assessments [1] = format: in vivo, human
Procedure, shortened: (§1)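 Open-label study in healthy adults. Safety was monitored after a single dose (Day 1), during multiple doses alone (Days 2–8), and during co-dosing (Days 9–15 with the CYP3A/P-gp inhibitor; Days 9–18 with the CYP2D6 inhibitor). Measures: treatment-emergent AEs, clinical labs, vital signs, physical exams, 12-lead ECG, 12 h continuous telemetry. An AE counted as treatment-related if possibly, probably or definitely related to study drug.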

Safety assessments [2] = format: in vivo, human; conditions: concomitant dosing with eliglustat, N = 33
Procedure, shortened: as §1

## Fc1ccc([C@@H]2CCNC[C@H]2COc2ccc3c(c2)OCO3)cc1 [paroxetine]
Safety assessments [1]; concomitant dosing with eliglustat, N = 35
  subjects reporting AEs related to paroxetine: 71.4%
Safety assessments [1]; concomitant dosing, deemed probably related to paroxetine
  subjects with moderate clinically significant increases in blood pressure: 17.1%

## CC(=O)N1CCN(c2ccc(OCC3COC(Cn4ccnc4)(c4ccc(Cl)cc4Cl)O3)cc2)CC1 (stereo not drawn) [ketoconazole]
Safety assessments [2]
  subjects reporting AEs related to ketoconazole: 33.3%
